Data on 17 compounds can be found in ChEMBL document CHEMBL1142736, “Synthesis of novel diarylpyrimidine analogues and their antiviral activity against human immunodeficiency virus type 1” (J Med Chem, 2005).

In data set [1] the test system is Human immunodeficiency virus 1. In words: Effective concentration against human immunodeficiency virus type 1 mutated at 103N. The data set is classed as functional, organism-based.
Data set [2] has as its system Human immunodeficiency virus 1. The experiment in a line: Effective concentration against human immunodeficiency virus type 1 mutated at 227C. The data set is classed as functional, organism-based.
In data set [3] the test system is Human immunodeficiency virus 1. The experiment in a line: Effective concentration against human immunodeficiency virus type 1 mutated at 100I. The data set is classed as functional, organism-based.
Data set [4] deals with Human immunodeficiency virus 1. In words: Effective concentration against human immunodeficiency virus type 1 mutated at 188L. The data set is classed as functional, organism-based.
Data set [5] can be described thus: Cytotoxic concentration against wild type human immunodeficiency virus type 1 […] strain. The settings on record: Human immunodeficiency virus 1. The method in brief:
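MT-4 cells, 30,000 cells/well, were mock-infected (virus at 200-250 CCID50/well for the infected wells) and exposed to a range of compound concentrations. Plates were held at 37 °C with 5% CO2.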

Data set [6] concerns Human immunodeficiency virus 1. In words: Effective concentration against human immunodeficiency virus type 1 mutated at 181C. In kind it is functional, organism-based.
Data set [7] relates to Human immunodeficiency virus 1. In words: Ratio of CC50 and EC50 against wild type human immunodeficiency virus type 1 LAI strain. The data set is classed as functional.
The test system of data set [8] is Human immunodeficiency virus 1. The experiment in a line: Effective concentration for the inhibition of wild type human immunodeficiency virus type 1 LAI strain. The data set is classed as functional, organism-based.
The subject of data set [9] is Human immunodeficiency virus 1. The experiment in a line: Effective concentration against human immunodeficiency virus type 1 mutated at 227L+106A. The data set is classed as functional, organism-based.
Data set [10] concerns Human immunodeficiency virus 1. The experiment in a line: Effective concentration against human immunodeficiency virus type 1 mutated at 100I+103N. In kind it is functional, organism-based.
Data set [11] relates to Human immunodeficiency virus 1. In words: Effective concentration against human immunodeficiency virus type 1 mutated at 103N+181C. In kind it is functional, organism-based.
The test system of data set [12] is Human immunodeficiency virus 1. In words: Effective concentration against human immunodeficiency virus type 1 mutated at 103N+181C; ND:Not determined. The data set is classed as functional, organism-based.

In general, EC50 refers to the concentration giving half of the maximal effect. Usually CC50 stands for the concentration giving 50% cytotoxicity. Higher therefore signals lower toxicity to the cells. Take `Cc1cc(/C=C(/C#N)CC#N)cc(C)c1Nc1ccnc(Nc2ccc(C#N)cc2)n1`: the concentration for a half-maximal effect (EC50) in data set [1] was found to be 0.00631 µM; in [2] it was 0.0125 µM; in data set [3], 0.0316 µM; in data set [4], 0.0316 µM; in data set [6] it was 0.00631 µM; in data set [8], 0.0004 µM. The compound also came in with an EC50 in [9] of 0.0251 µM. In data set [5], this compound registered a half-maximal cytotoxic concentration (CC50) of 2 µM. In addition, the Selectivity index in data set [7] is 5012.
On to `Cc1cc(/C=C\C#N)cc(C)c1Nc1ccnc(Nc2ccc(C#N)cc2)n1`, for which the half-maximal effective concentration (EC50) worked out at 0.0016 µM in data set [1]; 0.004 µM in data set [2]; 0.794 µM in data set [10]; 0.0063 µM in data set [3]; 0.031 µM in [4]; 0.005 µM in data set [6]. Besides, the values for the EC50 in [8], in data set [11] and in [9] were 0.0006 µM, 0.0398 µM and 0.004 µM, respectively. The compound further displayed a CC50 in data set [5] of 30 µM.
On to `C/C(C#N)=C\c1cc(C)c(Nc2ccnc(Nc3ccc(C#N)cc3)n2)c(C)c1`, for which the concentration giving a half-maximal response (EC50) in data set [1] worked out at 0.0006 µM; in data set [2], 0.00251 µM; in data set [10] it was 0.00795 µM; in [3], 0.0006 µM; in data set [4] it was 0.00316 µM; in data set [6], 0.0016 µM. Moreover, the concentration giving a half-maximal response (EC50) in [8] was 0.0008 µM; in [11], 0.002 µM; in data set [9], 0.004 µM. The compound further gave a CC50 in data set [5] of 20 µM. The Selectivity index in data set [7] was 25000.
With `Cc1cc(/C(Cl)=C/C#N)cc(C)c1Nc1ccnc(Nc2ccc(C#N)cc2)n1`, the EC50 is 0.002 µM in data set [1]; 0.0316 µM in [2]; 0.0316 µM in [10]; 0.00251 µM in data set [3]; 0.00795 µM in data set [4]; 0.00631 µM in [6]. Further, the EC50 was 0.004 µM in [8], 0.00631 µM in data set [11] and 0.00795 µM in data set [9]. In data set [5], the CC50 was 30 µM. For the same compound, the Selectivity index in [7] worked out at 7500.
In the case of `C/C(C#N)=C/c1cc(C)c(Nc2ccnc(Nc3ccc(C#N)cc3)n2)c(C)c1`, the EC50 was 0.001 µM in [1]; 0.005 µM in [2]; > 10 µM in [10]; 0.0316 µM in data set [3]; 0.0316 µM in data set [4]; 0.004 µM in [6]. Further, the figures for the half-maximal effective concentration (EC50) in data set [8], in data set [11] and in [9] were 0.0008 µM, 0.02 µM and 0.005 µM, respectively. This compound returned a CC50 in data set [5] of 3 µM. In data set [7], the Selectivity index was 3750.
For the compound `Cc1cc(/C=C/CC#N)cc(C)c1Nc1ccnc(Nc2ccc(C#N)cc2)n1`, the EC50 in [1] came to 0.00251 µM; in [2], 0.04 µM; in data set [10], 0.251 µM; in data set [3], 0.04 µM; in [4] it was 0.02 µM; in [6], 0.0316 µM. Also, the concentration giving a half-maximal response (EC50) in data set [8] amounted to 0.001 µM; in [11] it was 0.001 µM; in data set [9] it was 0.05 µM. In [5], this compound registered a CC50 of 10 µM. In [7], the Selectivity index came to 10000.
Regarding `Cc1cc(CC(C)C#N)cc(C)c1Nc1ccnc(Nc2ccc(C#N)cc2)n1` (stereo not drawn), the EC50 in data set [1] was determined as 0.00063 µM; in data set [2] it was 0.00631 µM; in data set [10], 0.0125 µM; in [3] it was 0.001 µM; in data set [4] it was 0.05 µM; in data set [6] it was 0.002 µM. Also, the EC50 in data set [8] was determined as 0.00063 µM; in data set [11], 0.005 µM; in data set [9], 0.00316 µM. In data set [5], this compound gave a half-maximal cytotoxic concentration (CC50) of 1 µM. Further, the Selectivity index in [7] came out at 1578.
Take `Cc1cc(-c2ccc(C#N)o2)cc(C)c1Nc1ccnc(Nc2ccc(C#N)cc2)n1`: the concentration giving a half-maximal response (EC50) in [1] amounted to 0.00795 µM; in data set [2], 0.0316 µM; in data set [10], 0.5 µM; in data set [3] it was 0.0316 µM; in data set [4], 0.0316 µM; in data set [6] it was 0.04 µM. For the same compound, the EC50 was 0.004 µM in [8] and 0.0316 µM in data set [9]. The same compound gave a 50% cytotoxic concentration (CC50) in [5] of 10 µM. In addition, in data set [7], the Selectivity index was determined as 3162.
`Cc1cc(COCCC#N)cc(C)c1Nc1ccnc(Nc2ccc(C#N)cc2)n1`: the EC50 was found to be 0.00316 µM in [1]; 0.01 µM in [2]; 0.0251 µM in [3]; 0.04 µM in data set [4]; 0.0316 µM in data set [6]; 0.00063 µM in data set [8]. In [9], this compound showed an EC50 of 0.125 µM. Also, the CC50 in [5] was found to be 10 µM. Further, the Selectivity index in data set [7] stood at 15873.
In the case of `Cc1cc(CC#N)cc(C)c1Nc1ccnc(Nc2ccc(C#N)cc2)n1`, the EC50 amounted to 0.00795 µM in data set [1]; 0.01 µM in [2]; 0.04 µM in data set [3]; 0.0251 µM in data set [4]; 0.0251 µM in data set [6]; 0.0008 µM in data set [8]. The same compound returned an EC50 in data set [9] of 0.125 µM. In data set [5], the CC50 was found to be 10 µM. The Selectivity index in [7] is on record as 12589.
`Cc1cc(CCC#N)cc(C)c1Nc1ccnc(Nc2ccc(C#N)cc2)n1`: the EC50 was 0.0004 µM in data set [1]; 0.004 µM in data set [2]; 0.0316 µM in data set [10]; 0.00795 µM in data set [3]; 0.02 µM in data set [4]; 0.0125 µM in [6]. Further, the EC50 in [8] was determined as 0.00063 µM; in [11] it was 0.00251 µM; in [9] it was 0.004 µM. The midpoint of cytotoxicity in data set [5], the CC50, lay at 3 µM. Further, the Selectivity index in data set [7] stood at 4782.
For `C/C(=C\C#N)c1cc(C)c(Nc2ccnc(Nc3ccc(C#N)cc3)n2)c(C)c1`, the EC50 was found to be 0.001 µM in data set [1]; 0.005 µM in data set [2]; 0.00251 µM in data set [10]; 0.0008 µM in [3]; 0.004 µM in [4]; 0.00251 µM in [6]. Further, the EC50 in data set [8] was 0.001 µM; in data set [11], 0.00251 µM; in data set [9], 0.005 µM. In [5], this compound registered a CC50 of 30 µM. For the same compound, the Selectivity index in data set [7] was determined as 30000.
As for `Cc1cc(C#N)cc(C)c1Nc1ccnc(Nc2ccc(C#N)cc2)n1`, the concentration for a half-maximal effect (EC50) in data set [1] was determined as 0.002 µM; in data set [2], 0.1 µM; in data set [10], 1 µM; in data set [3] it was 0.031 µM; in data set [4], 0.0079 µM; in data set [6], 0.0063 µM. For the same compound, the concentration giving a half-maximal response (EC50) came out at 0.0004 µM in [8], 0.031 µM in data set [11] and 0.0126 µM in data set [9]. Besides, the midpoint of cytotoxicity in [5], the CC50, lay at 5 µM. Also, the Selectivity index in data set [7] is listed as 12500.
As for `CC(C)Nc1cccnc1N1CCN(C(=O)c2cc3cc(NS(C)(=O)=O)ccc3[nH]2)CC1` [DELAVIRDINE], the EC50 in data set [1] is 2.51 µM; in [3], 2.51 µM; in [4] it was 1.26 µM; in data set [6], 2 µM; in [8], 0.0631 µM; in [12] it was 20 µM. In addition, in data set [5], the cytotoxic concentration (CC50) is > 20 µM. In addition, the Selectivity index in [7] is >300.
As to `O=C1Nc2ccc(Cl)cc2[C@@](C#CC2CC2)(C(F)(F)F)O1` [EFAVIRENZ], the concentration for a half-maximal effect (EC50) in [1] is 0.04 µM; in data set [2] it was 0.16 µM; in [10], > 10 µM; in data set [3], 0.04 µM; in data set [4], 0.16 µM; in data set [6] it was 0.002 µM. This compound gave a concentration giving a half-maximal response (EC50) in data set [11] of 0.04 µM. This compound also registered a CC50 in data set [5] of 10 µM.
On to `Cc1ccnc2c1NC(=O)c1cccnc1N2C1CC1` [NEVIRAPINE], for which the half-maximal effective concentration (EC50) in [1] is 6.31 µM; in data set [3], 0.316 µM; in data set [4], > 10 µM; in [6] it was 10 µM; in data set [8] it was 0.0398 µM; in [11] it was > 10 µM. Moreover, the CC50 in data set [5] is 20 µM. For the same compound, in data set [7], the Selectivity index is given as >500.
For `Cc1cc(/C=C/C#N)cc(C)c1Nc1ccnc(Nc2ccc(C#N)cc2)n1` [RILPIVIRINE], the EC50 in data set [1] stood at 0.0003 µM; in data set [2], 0.002 µM; in data set [10], 0.00795 µM; in data set [3], 0.0004 µM; in data set [4], 0.002 µM; in [6], 0.00126 µM. In addition, the EC50 in [11] and in [9] was 0.001 µM in each case. In data set [5], this compound gave a CC50 of 30 µM.
